Where two headings read alike, the source gives them in different places. Marks after values point to notes of the source that are not given here.
How the values were obtained:
Wild-type CB2 = Wild-type CB2 (Homo sapiens, UniProt P34972, Q63R); assay: G protein dissociation BRET assay, wild-type CB2; type: cell-based
CB2 D356A/D359A [1] = molecular target: T1, CB2 D356A/D359A (Homo sapiens, UniProt P34972, D356A/D359A/Q63R); assay: G protein dissociation BRET assay, CB2 D356A/D359A; type: cell-based
CB2 D356A/D359A [2] = molecular target: T1, CB2 D356A/D359A; assay: β-arrestin 2 translocation BRET assay, CB2 D356A/D359A mutant; type: cell-based; details: for Span, β-arrestin 2 translocation, CB2 D356A/D359A: HEK 293 cells
CB2 [3] = molecular target: T2, CB2 (Homo sapiens, UniProt P34972, Q63R); assay: β-arrestin 2 translocation real-time BRET assay, wild-type CB2; type: cell-based; details: for Span, β-arrestin 2 translocation to CB2 / Span, β-arrestin 2 translocation, wild-type CB2: HEK 293 cells
CB2 D351A/D354A [4] = molecular target: T3, CB2 D351A/D354A (Homo sapiens, UniProt P34972, D351A/D354A/Q63R); assay: β-arrestin 2 translocation BRET assay, CB2 D351A/D354A mutant; type: cell-based; details: for Span, β-arrestin 2 translocation, CB2 D351A/D354A: HEK 293 cells
[5] = molecular target: T4, CB2 D351A/D354A/D356A/D359A (Homo sapiens, UniProt P34972, D351A/D354A/D356A/D359A/Q63R); assay: G protein dissociation BRET assay, CB2 D351A/D354A/D356A/D359A; type: cell-based; details: HEK 293 cells
[6] = molecular target: T4, CB2 D351A/D354A/D356A/D359A; assay: β-arrestin 2 translocation BRET assay, CB2 D351A/D354A/D356A/D359A mutant; type: cell-based; details: for Span, β-arrestin 2 translocation, CB2 D351A/D354A/D356A/D359A: HEK 293 cells
CB2 D351A/D354A [7] = molecular target: T3, CB2 D351A/D354A; assay: G protein dissociation BRET assay, CB2 D351A/D354A; type: cell-based
CB2 [8] = molecular target: T2, CB2; assay: β-arrestin 1 translocation real-time BRET assay; type: cell-based; details: HEK 293 cells
endogenous GRK2/3 = type: cell-based, human; details: 30-μM compound 101, 30 min
Summary of the method: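 HEK 293 cells PEI-transfected with mem-Citrine-SH3, Rluc8-β-arrestin 2, HA-hCB2 and empty vector, then replated on PDL. Equilibrated ~30 min in phenol red-free DMEM with 1 mg/mL fatty acid-free BSA and 10 mM HEPES, then given 30 µM test compound or vehicle for 30 min.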

T3 sequence (P34972 whole entry Q63R/D351A/D354A): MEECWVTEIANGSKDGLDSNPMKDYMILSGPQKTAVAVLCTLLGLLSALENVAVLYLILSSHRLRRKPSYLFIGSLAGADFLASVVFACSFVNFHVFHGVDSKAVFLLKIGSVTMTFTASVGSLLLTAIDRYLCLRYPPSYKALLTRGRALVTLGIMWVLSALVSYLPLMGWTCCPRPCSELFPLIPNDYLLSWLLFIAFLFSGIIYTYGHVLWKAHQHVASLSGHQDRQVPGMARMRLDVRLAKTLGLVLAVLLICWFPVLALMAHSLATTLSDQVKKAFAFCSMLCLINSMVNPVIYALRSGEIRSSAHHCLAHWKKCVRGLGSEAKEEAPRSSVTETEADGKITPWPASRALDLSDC
T4 sequence (P34972 whole entry Q63R/D351A/D354A/D356A/D359A): as the sequence (P34972 whole entry Q63R/D351A/D354A) above, with D356A, D359A counted along it
T1 sequence (P34972 whole entry Q63R/D356A/D359A): as the sequence (P34972 whole entry Q63R/D351A/D354A) above, with A351D, A354D, D356A, D359A counted along it
T2 sequence (P34972 whole entry Q63R): as the sequence (P34972 whole entry Q63R/D351A/D354A) above, with A351D, A354D counted along it
Wild-type CB2, sequence (P34972 whole entry Q63R): as the sequence (P34972 whole entry Q63R/D351A/D354A) above, with A351D, A354D counted along it

## CCCCCCC(C)(C)c1ccc([C@@H]2C[C@H](O)CC[C@H]2CCCO)c(O)c1 [CP55940]
Wild-type CB2; 1-μM CP55940
  attenuation of G protein dissociation by addition of β-arrestin 2: over 50%
Wild-type CB2; HEK 293 cells, + GRK3
  G protein dissociation at 1 μM CP55940: −226.64 (5.63) ΔBRET.s
Wild-type CB2; HEK 293 cells, + β-arrestin 2
  G protein dissociation at 1 μM CP55940: −97.47 (3.67) ΔBRET.s
  G protein dissociation at 1 μM CP55940, % mock: 45.28 (2.15) % mock
Wild-type CB2; HEK 293 cells, + β-arrestin 2 + GRK3
  G protein dissociation at 1 μM CP55940: −91.65 (4.04) ΔBRET.s
Wild-type CB2; HEK 293 cells, mock
  Span, G protein dissociation: −216.50 (8.58) ΔBRET.s
CB2 D356A/D359A [1]; 1-μM CP55940
  attenuation of G protein dissociation by addition of β-arrestin 2: over 50%
CB2 D356A/D359A [1]; HEK 293 cells, + β-arrestin 2
  G protein dissociation at 1 μM CP55940: −91.91 (4.94) ΔBRET.s
  G protein dissociation at 1 μM CP55940, % mock: 49.37 (2.63) % mock
CB2 D356A/D359A [1]; HEK 293 cells, mock
  Span, G protein dissociation: −186.32 (4.70) ^* ΔBRET.s
CB2 D356A/D359A [2]; coexpression of GRK2
  Span, β-arrestin 2 translocation, CB2 D356A/D359A: 161.84 (5.06) ΔBRET.s
CB2 D356A/D359A [2]; coexpression of GRK3
  Span, β-arrestin 2 translocation, CB2 D356A/D359A: 188.04 (8.90) ΔBRET.s
CB2 D356A/D359A [2]; mock
  Span, β-arrestin 2 translocation, CB2 D356A/D359A: 170.18 (6.70)^◊ ΔBRET.s
  reduction in efficacy of β-arrestin 2 translocation versus wild-type CB2: 24%
CB2 [3]; coexpression of GRK1, Table 2
  Span, β-arrestin 2 translocation to CB2: 183.2 (11.32) ΔBRET.s
CB2 [3]; coexpression of GRK2, Table 2
  Span, β-arrestin 2 translocation to CB2: 164.3 (16.29) ^* ΔBRET.s
CB2 [3]; coexpression of GRK2, Table 3 (mutant experiments)
  Span, β-arrestin 2 translocation, wild-type CB2: 174.54 (11.90) ^* ΔBRET.s
CB2 [3]; coexpression of GRK3, Table 2
  Span, β-arrestin 2 translocation to CB2: 155.0 (9.91) ^* ΔBRET.s
CB2 [3]; coexpression of GRK3, Table 3 (mutant experiments)
  Span, β-arrestin 2 translocation, wild-type CB2: 210.00 (2.53) ^* ΔBRET.s
CB2 [3]; coexpression of GRK4, Table 2
  Span, β-arrestin 2 translocation to CB2: 176.9 (8.00) ΔBRET.s
CB2 [3]; coexpression of GRK5, Table 2
  Span, β-arrestin 2 translocation to CB2: 156.0 (6.71) ^* ΔBRET.s
CB2 [3]; coexpression of GRK6, Table 2
  Span, β-arrestin 2 translocation to CB2: 160.6 (8.71) ΔBRET.s
CB2 [3]; mock (no GRK), Table 2
  Span, β-arrestin 2 translocation to CB2: 190.2 (12.38) ΔBRET.s
CB2 [3]; mock, Table 3 (mutant experiments)
  Span, β-arrestin 2 translocation, wild-type CB2: 222.91 (6.17) ΔBRET.s
CB2 [3]; coexpression of GRK2, GRK3 and GRK5 versus mock
  lowering of efficacy of β-arrestin 2 translocation by GRK coexpression: 10–20%
CB2 D351A/D354A [4]; coexpression of GRK2
  Span, β-arrestin 2 translocation, CB2 D351A/D354A: 147.34 (2.60) ^* ΔBRET.s
CB2 D351A/D354A [4]; coexpression of GRK3
  Span, β-arrestin 2 translocation, CB2 D351A/D354A: 147.06 (10.88) ΔBRET.s
CB2 D351A/D354A [4]; mock
  Span, β-arrestin 2 translocation, CB2 D351A/D354A: 132.61 (6.99)^◊ ΔBRET.s
  reduction in efficacy of β-arrestin 2 translocation versus wild-type CB2: 41%
[5]; + GRK3
  G protein dissociation at 1 μM CP55940: −267.49 (4.62)^ⱡ ΔBRET.s
[5]; + β-arrestin 2
  G protein dissociation at 1 μM CP55940: −165.31 (10.19)^◊ ΔBRET.s
  G protein dissociation at 1 μM CP55940, % mock: 67.29 (4.02)^◊ % mock
[5]; + β-arrestin 2 + GRK3
  G protein dissociation at 1 μM CP55940: −155.77 (3.82)^◊ ΔBRET.s
[5]; mock
  Span, G protein dissociation: −246.10 (6.75) ^* ΔBRET.s
[6]; coexpression of GRK2
  Span, β-arrestin 2 translocation, CB2 D351A/D354A/D356A/D359A: 194.18 (13.37) ^* ΔBRET.s
  increase of β-arrestin 2 translocation response versus mock: 36%
[6]; coexpression of GRK3
  Span, β-arrestin 2 translocation, CB2 D351A/D354A/D356A/D359A: 180.16 (13.23) ^* ΔBRET.s
  increase of β-arrestin 2 translocation response versus mock: 26%
[6]; mock
  Span, β-arrestin 2 translocation, CB2 D351A/D354A/D356A/D359A: 142.57 (8.39)^◊ ΔBRET.s
  reduction of β-arrestin 2 translocation response versus wild-type CB2: 36%
CB2 D351A/D354A [7]; 1-μM CP55940
  attenuation of G protein dissociation by addition of β-arrestin 2: over 50%
CB2 D351A/D354A [7]; HEK 293 cells, + β-arrestin 2
  G protein dissociation at 1 μM CP55940: −97.62 (4.27) ΔBRET.s
  G protein dissociation at 1 μM CP55940, % mock: 47.86 (1.69) % mock
CB2 D351A/D354A [7]; HEK 293 cells, mock
  Span, G protein dissociation: −204.02 (5.54) ΔBRET.s
CB2 [8]; coexpression of GRK1
  Span, β-arrestin 1 translocation to CB2: 86.32 (2.74) ^* ΔBRET.s
CB2 [8]; coexpression of GRK2
  Span, β-arrestin 1 translocation to CB2: 79.90 (3.34) ^* ΔBRET.s
CB2 [8]; coexpression of GRK3
  Span, β-arrestin 1 translocation to CB2: 79.51 (2.33) ^* ΔBRET.s
CB2 [8]; coexpression of GRK4
  Span, β-arrestin 1 translocation to CB2: 64.47 (1.90) ΔBRET.s
CB2 [8]; coexpression of GRK5
  Span, β-arrestin 1 translocation to CB2: 70.53 (2.52) ΔBRET.s
CB2 [8]; coexpression of GRK6
  Span, β-arrestin 1 translocation to CB2: 66.73 (3.12) ΔBRET.s
CB2 [8]; mock (no GRK)
  Span, β-arrestin 1 translocation to CB2: 63.07 (4.10) ΔBRET.s

## Cn1c(CNc2cccc(C(=O)NCc3ccccc3C(F)(F)F)c2)nnc1-c1ccncc1 [compound 101]
Endogenous GRK2/3; stimulation with 1-μM AMB-FUBINACA
  reduction of β-arrestin 2 translocation to CB2: approximately 15%
Endogenous GRK2/3; stimulation with 10-μM CP55940
  reduction of β-arrestin 2 translocation to CB2: approximately 15%
Endogenous GRK2/3; stimulation with […] 2-AG
  reduction of β-arrestin 2 translocation to CB2: approximately 15%

Source: paper PMC12591375 (British journal of pharmacology, 2022)
